In ChEMBL document CHEMBL1140578, “Solid-phase synthesis and biological evaluation of a uridinyl branched peptide urea library” (2007):
In brackets after ≈: the same amount, converted by molar mass. Activity calls are given as the source filed them. No cut-off for these calls is given here.

Legend:
Staphylococcus aureus = assay: Antimicrobial activity against methicillin-susceptible Staphylococcus aureus; format: functional, organism-based
Enterococcus faecalis = assay: Antimicrobial activity against Enterococcus faecalis; format: functional, organism-based
Bacillus anthracis = assay: Antimicrobial activity against Bacillus anthracis Sterne; format: functional, organism-based
[1] = tested on: Mycobacterium tuberculosis; assay: Antituberculosis activity against Mycobacterium tuberculosis H37Rv by micro-broth dilution method; format: functional
Outline: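 M. tuberculosis H37Rv grown in Middlebrook 7H9 ADC medium and tested by microbroth dilution per CLSI guidelines, with 2×10^4 bacteria per well. Compounds were dissolved and diluted in DMSO (4 μl into 196 μl). The primary screen used 20, 10 and 5 μg/ml based on recovered yield. Resynthesized compounds were run as 1:1 serial dilutions from 200 to 1.56 μg/ml to give MIC90. Controls were no drug and isoniazid.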

Bacillus subtilis = assay: Antimicrobial activity against Bacillus subtilis; format: functional, organism-based
Escherichia coli = assay: Antimicrobial activity against Escherichia coli K12; format: functional, organism-based

Row | Structure (SMILES) | Activity (Staphylococcus aureus) | Activity (Enterococcus faecalis) | Activity (Bacillus anthracis) | MIC90 [1] | Activity (Bacillus subtilis) | Activity (Escherichia coli)
1 | CCCCCCNC(=O)N[C@@H](Cc1c[nH]c2ccccc12)C(=O)N[C@@H](CNC(=O)[C@@H](N)Cc1c[nH]c2ccccc12)C(=O)NC[C@H]1O[C@@H](n2ccc(=O)[nH]c2=O)[C@H](O)[C@@H]1O | inactive | inactive | inactive | 25 µg/mL (≈ 30.2 µM) | inactive | inactive
2 | COc1ccc(NC(=O)N[C@@H](Cc2ccc(O)cc2)C(=O)N[C@@H](CNC(=O)[C@@H](N)Cc2ccc([N+](=O)[O-])cc2)C(=O)NC[C@H]2O[C@@H](n3ccc(=O)[nH]c3=O)[C@H](O)[C@@H]2O)cc1 | inactive | inactive | inactive | 12.5 µg/mL (≈ 15 µM) | inactive | inactive
3 | N[C@@H](Cc1c[nH]c2ccccc12)C(=O)NC[C@H](NC(=O)[C@H](Cc1c[nH]c2ccccc12)NC(=O)NCCc1ccccc1)C(=O)NC[C@H]1O[C@@H](n2ccc(=O)[nH]c2=O)[C@H](O)[C@@H]1O | inactive | inactive | inactive | 50 µg/mL (≈ 58.9 µM) | inactive | inactive
4 | COc1ccc(NC(=O)N[C@@H](Cc2c[nH]c3ccccc23)C(=O)N[C@@H](CNC(=O)[C@@H](N)Cc2c[nH]c3ccccc23)C(=O)NC[C@H]2O[C@@H](n3ccc(=O)[nH]c3=O)[C@H](O)[C@@H]2O)cc1 | inactive | inactive | inactive | 12.5 µg/mL (≈ 14.7 µM) | inactive | inactive
5 | CCCNC(=O)N[C@@H](Cc1c[nH]c2ccccc12)C(=O)N[C@@H](CNC(=O)[C@@H](N)Cc1c[nH]c2ccccc12)C(=O)NC[C@H]1O[C@@H](n2ccc(=O)[nH]c2=O)[C@H](O)[C@@H]1O | inactive | inactive | inactive | 100 µg/mL (≈ 127 µM) | inactive | inactive
6 | CC(=O)c1cccc(NC(=O)N[C@@H](Cc2c[nH]c3ccccc23)C(=O)N[C@@H](CNC(=O)[C@@H](N)CC(N)=O)C(=O)NC[C@H]2O[C@@H](n3ccc(=O)[nH]c3=O)[C@H](O)[C@@H]2O)c1 | inactive | inactive | inactive | > 200 µg/mL | inactive | inactive
7 | CC(=O)c1cccc(NC(=O)N[C@@H](Cc2c[nH]c3ccccc23)C(=O)N[C@@H](CNC(=O)[C@@H](N)Cc2c[nH]c3ccccc23)C(=O)NC[C@H]2O[C@@H](n3ccc(=O)[nH]c3=O)[C@H](O)[C@@H]2O)c1 | inactive | inactive | inactive | 50 µg/mL (≈ 57.9 µM) | inactive | inactive
8 | CCCCCCNC(=O)N[C@@H](Cc1ccc(O)cc1)C(=O)N[C@@H](CNC(=O)[C@@H](N)Cc1c[nH]c2ccccc12)C(=O)NC[C@H]1O[C@@H](n2ccc(=O)[nH]c2=O)[C@H](O)[C@@H]1O | inactive | inactive | inactive | 12.5 µg/mL (≈ 15.5 µM) | inactive | inactive
9 | CSCC[C@H](NC(=O)NCCc1ccccc1)C(=O)N[C@@H](CNC(=O)[C@@H](N)Cc1ccc([N+](=O)[O-])cc1)C(=O)NC[C@H]1O[C@@H](n2ccc(=O)[nH]c2=O)[C@H](O)[C@@H]1O | inactive | inactive | inactive | 100 µg/mL (≈ 125 µM) | inactive | inactive
